Laboratory results: ChEMBL document CHEMBL1130297, “Synthesis of 5,6-dihydro-4-hydroxy-2-pyrones as HIV-1 protease inhibitors: the profound effect of polarity on antiviral activity” (J Med Chem, 1997)
Each block holds one compound with its values, some of them ahead of it.

Tests used:
[1] = Cytotoxicity in CEM cells in the absence of virus; assay type: cell-based; settings: human, CEM (CCRF-CEM) cells; read-out: TC50 (the source's name)
Summary of the method: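 Toxicity read in uninfected CEM cells (no virus present), run alongside the cellular antiviral protocol. Reported as TC50.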

CCRF-CEM = assay: Antiviral activity in HIV infected CEM cells.; assay type: functional, cell-based; settings: Homo sapiens
Summary of the method: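 Cytopathic-effect protection assay in HIV-infected CEM cells by a standard protocol. EC50 taken as the concentration at which 50% of cells are protected from cytopathic effects.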

[2] = molecular target: Human immunodeficiency virus type 1 protease (Human immunodeficiency virus 1, UniProt Q72874); assay: In vitro inhibition activity against HIV-1 protease.
Summary of the method: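 HIV-1 protease inhibition read by HPLC assay at pH 6.2, modified from an earlier method. Buffer: 1.0 mM dithiothreitol, 80 mM MES, 160 mM NaCl, 1.0 mM EDTA, 0.1% polyethylene glycol (MW 8000). Final protease concentration 1.5 nM. IC50 values reported.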

EC50 (CCRF-CEM): 3.1 µM
IC50 [2]: 0.004 µM
SMILES: Cc1cc(SC2=C(O)OC(CCc3cccc(N)c3)(c3ccccc3)CC2=O)c(C(C)(C)C)cc1CO (stereo not drawn)
CC50 [1]: 23 µM

EC50 (CCRF-CEM): > 33 µM
IC50 [2]: 0.015 µM
SMILES: COc1cc(C(C)(C)C)c(SC2=C(O)OC(CCc3ccccc3)(c3ccccc3)CC2=O)cc1C (stereo not drawn)
CC50 [1]: 33 µM

EC50 (CCRF-CEM): 3.7 µM
IC50 [2]: 0.0031 µM
SMILES: Cc1cc(SC2=C(O)OC(CCc3ccc(N)cc3)(c3ccccc3)CC2=O)c(C(C)(C)C)cc1CO (stereo not drawn)
CC50 [1]: 94 µM

EC50 (CCRF-CEM): 4.2 µM
IC50 [2]: 0.0037 µM
SMILES: Cc1cc(SC2=C(O)OC(CCc3ccccc3)(c3ccc(OCCO)cc3)CC2=O)c(C(C)(C)C)cc1O (stereo not drawn)
CC50 [1]: 27 µM

EC50 (CCRF-CEM): > 67 µM
IC50 [2]: 0.032 µM
SMILES: Cc1ccc(C(C)(C)C)c(SC2=C(O)OC(CCc3ccccc3)(c3ccc(N)cc3)CC2=O)c1 (stereo not drawn)
CC50 [1]: 67 µM

EC50 (CCRF-CEM): 2.5 µM
IC50 [2]: 0.0066 µM
SMILES: Cc1cc(SC2=C(O)OC(CCc3ccccc3)(c3ccccc3)CC2=O)c(C(C)(C)C)cc1CO (stereo not drawn)
CC50 [1]: 66 µM

EC50 (CCRF-CEM): > 18 µM
IC50 [2]: 0.0045 µM
SMILES: COCc1cc(C(C)(C)C)c(SC2=C(O)OC(CCc3ccccc3)(c3ccc(OCCO)cc3)CC2=O)cc1C (stereo not drawn)
CC50 [1]: 18 µM

EC50 (CCRF-CEM): > 23 µM
IC50 [2]: 0.04 µM
SMILES: Cc1ccc(C(C)(C)C)c(SC2=C(O)OC(CCc3ccccc3)(c3ccc(O)cc3)CC2=O)c1 (stereo not drawn)
CC50 [1]: 23 µM

EC50 (CCRF-CEM): 4.2 µM
IC50 [2]: 0.0014 µM
SMILES: Cc1cc(SC2=C(O)OC(CCc3ccccc3)(c3ccc(OCCO)cc3)CC2=O)c(C(C)(C)C)cc1CO (stereo not drawn)
CC50 [1]: 67 µM

EC50 (CCRF-CEM): 2.5 µM
IC50 [2]: 0.0043 µM
SMILES: Cc1cc(SC2=C(O)OC(C)(CCc3ccc(O)cc3)CC2=O)c(C(C)(C)C)cc1CO (stereo not drawn)
CC50 [1]: > 100 µM

EC50 (CCRF-CEM): > 21 µM
IC50 [2]: 0.12 µM
SMILES: Cc1cc(SC2=C(O)OC(CCc3ccc(O)cc3)(c3ccc(O)cc3)CC2=O)c(C(C)(C)C)cc1CO (stereo not drawn)
CC50 [1]: 21 µM

EC50 (CCRF-CEM): 1.4 µM
IC50 [2]: 0.0032 µM
SMILES: Cc1cc(SC2=C(O)OC(CCc3ccc(N)cc3)(C3CCCCC3)CC2=O)c(C(C)(C)C)cc1CO (stereo not drawn)
CC50 [1]: 80 µM

EC50 (CCRF-CEM): 1.8 µM
IC50 [2]: 0.0064 µM
SMILES: Cc1cc(SC2=C(O)OC(CCc3ccccc3)(c3ccc(OCCO)cc3)CC2=O)c(C(C)(C)C)cc1OCCO (stereo not drawn)
CC50 [1]: 25 µM

EC50 (CCRF-CEM): 6.1 µM
IC50 [2]: 0.0025 µM
SMILES: Cc1cc(SC2=C(O)OC(CCc3cccc(O)c3)(c3ccccc3)CC2=O)c(C(C)(C)C)cc1CO (stereo not drawn)
CC50 [1]: > 100 µM

EC50 (CCRF-CEM): > 23 µM
IC50 [2]: 0.033 µM
SMILES: Cc1cc(SC2=C(O)OC(CCc3ccccc3)(c3ccccc3)CC2=O)c(C(C)(C)C)cc1O (stereo not drawn)
CC50 [1]: 23 µM

Further lines, the compound ahead of its results:

SMILES: Cc1cc(SC2=C(O)OC(CCc3ccc(O)cc3)(C(C)C)CC2=O)c(C(C)(C)C)cc1CO (stereo not drawn)
CC50 [1]: > 100 µM
EC50 (CCRF-CEM): 0.6 µM
IC50 [2]: 0.0036 µM

SMILES: Cc1cc(SC2=C(O)OC(CCc3ccc(O)cc3)(c3ccccc3)CC2=O)c(C(C)(C)C)cc1CO (stereo not drawn)
CC50 [1]: > 100 µM
EC50 (CCRF-CEM): 4.7 µM
IC50 [2]: 0.0017 µM

SMILES: Cc1ccc(C(C)(C)C)c(SC2=C(O)OC(CCc3ccc(N)cc3)(c3ccccc3)CC2=O)c1 (stereo not drawn)
CC50 [1]: 54 µM
EC50 (CCRF-CEM): > 54 µM
IC50 [2]: 0.024 µM

SMILES: Cc1cc(SC2=C(O)OC(CCc3ccc(O)cc3)(C3CCCCC3)CC2=O)c(C(C)(C)C)cc1CO (stereo not drawn)
CC50 [1]: 75 µM
EC50 (CCRF-CEM): 0.5 µM
IC50 [2]: 0.0041 µM

SMILES: Cc1ccc(C(C)(C)C)c(SC2=C(O)OC(CCc3ccccc3)(c3ccccc3)CC2=O)c1 (stereo not drawn)
CC50 [1]: 55 µM
EC50 (CCRF-CEM): > 55 µM

SMILES: Cc1ccc(C(C)(C)C)c(SC2=C(O)OC(CCc3ccc(O)cc3)(c3ccccc3)CC2=O)c1 (stereo not drawn)
CC50 [1]: 69 µM
EC50 (CCRF-CEM): > 69 µM
IC50 [2]: 0.011 µM

SMILES: Cc1cc(SC2=C(O)OC(CCc3ccccc3)(c3ccccc3)CC2=O)c(C(C)(C)C)cc1OCCO (stereo not drawn)
CC50 [1]: 20 µM
EC50 (CCRF-CEM): > 20 µM
IC50 [2]: 0.0068 µM

SMILES: Cc1ccc(C(C)(C)C)c(SC2=C(O)OC(CCc3ccccc3)(c3ccc(OCCO)cc3)CC2=O)c1 (stereo not drawn)
CC50 [1]: 23 µM
EC50 (CCRF-CEM): 9.4 µM
IC50 [2]: 0.012 µM

SMILES: COc1ccc(C2(CCc3ccc(O)cc3)CC(=O)C(Sc3cc(C)c(CO)cc3C(C)(C)C)=C(O)O2)cc1 (stereo not drawn)
CC50 [1]: > 100 µM
EC50 (CCRF-CEM): 2 µM

SMILES: Cc1cc(SC2=C(O)OC(CCc3ccc(N)cc3)(C(C)C)CC2=O)c(C(C)(C)C)cc1CO (stereo not drawn)
CC50 [1]: > 100 µM
EC50 (CCRF-CEM): 0.5 µM
IC50 [2]: 0.0027 µM
